What was measured:
[1] = [14C]-AZD2014 metabolism and excretion after a single dose in rats; type: in vivo
[2] = clinical plasma pharmacokinetics; type: in vivo, human; conditions: for AUC / Cmax / half-life: human, plasma
[3] = test system: p-4EBP1; assay: p-4EBP1 immunohistochemistry in pre- and post-treatment tumor biopsies; type: in vivo, human; conditions: 50 mg BD, post-treatment vs pre-treatment, mean H score
How it was run: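 Paired tumor biopsies taken before treatment and on days 8-15 of continuous oral twice-daily dosing, in a subset of expansion-cohort patients with advanced solid tumors. Patients fasted (water allowed) 2 h before and 1 h after each dose. Markers were scored by immunohistochemistry on post-treatment versus pre-treatment samples.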

[4] = test system: advanced solid tumors; assay: disease response by RECIST 1.1; type: in vivo, human; conditions: one each with ovarian and endometrial cancer

Question: With `CNC(=O)c1cccc(-c2ccc3c(N4CCOC[C@@H]4C)nc(N4CCOC[C@@H]4C)nc3n2)c1` [AZD2014] as the compound, how does the “faecal excretion, % of dosed radioactivity” value [1] read?
Answer: ~85%

Question: And the “urinary excretion, % of dosed radioactivity” value [1]?
Answer: approximately 2%

Question: What about the “free weekly AUC, average” value ([2]; 50mg BD solution, converted from total exposure with MW and 5.47% free) of the same compound?
Answer: 11.05 µM·h

Question: And the “Cmin SS, Gmean” value ([2]; 50 mg BD, n=27)?
Answer: 169.5 ng/mL

Question: And the “Cmin SS, range” value ([2]; 50 mg BD, n=27)?
Answer: 0 to 2120 ng/mL

Question: And the “dose proportionality of Geomean exposure (AUC and Cmax)” value ([2]; 25 to 100 mg)?
Answer: increased greater than proportionally with increasing dose

Question: What about the AUC ([2]; oral, 25 mg, AUC, Gmean, Single dose, N=6) of the same compound?
Answer: 1640 ng·h/mL

Question: And the AUC ([2]; oral, 25 mg, AUC, Range, Single dose, N=6)?
Answer: 883 to 2730 ng·h/mL

Question: What about the AUC ([2]; oral, 25 mg, AUCss, Gmean, Steady state, 25 mg BD, N=6) of the same compound?
Answer: 2980 ng·h/mL

Question: And the AUC ([2]; oral, 25 mg, AUCss, Range, Steady state, 25 mg BD, N=6)?
Answer: 1000 to 6560 ng·h/mL

Question: What about the Cmax ([2]; oral, 25 mg, Cmax ss, Gmean, Steady state, 25 mg BD, N=6) of the same compound?
Answer: 747 ng/mL

Question: What about the Cmax ([2]; oral, 25 mg, Cmax ss, Range, Steady state, 25 mg BD, N=6) of the same compound?
Answer: 227 to 1450 ng/mL

Question: What about the Cmax ([2]; oral, 25 mg, Cmax, Gmean, Single dose, N=6) of the same compound?
Answer: 435 ng/mL

Question: And the Cmax ([2]; oral, 25 mg, Cmax, Range, Single dose, N=6)?
Answer: 221 to 681 ng/mL

Question: What about the half-life ([2]; oral, 25 mg, t½, Mean, Single dose, N=6) of the same compound?
Answer: 2.96 h

Question: And the half-life ([2]; oral, 25 mg, t½, Range, Single dose, N=6)?
Answer: 0.88 to 6.71 h

Question: And the half-life ([2]; oral, 25 mg, t½, ss, Mean, Steady state, 25 mg BD, N=6)?
Answer: 2.89 h

Question: What about the half-life ([2]; oral, 25 mg, t½, ss, Range, Steady state, 25 mg BD, N=6) of the same compound?
Answer: 1.34 to 4.06 h

Question: What about the AUC ([2]; oral, 50 mg, AUC, Gmean, Single dose, N=27) of the same compound?
Answer: 4020 ng·h/mL

Question: What about the AUC ([2]; oral, 50 mg, AUC, Range, Single dose, N=27) of the same compound?
Answer: 453 to 12600 ng·h/mL

Question: What about the AUC ([2]; oral, 50 mg, AUCss, Gmean, Steady state, 50 mg BD, N=37) of the same compound?
Answer: 6690 ng·h/mL

Question: What about the AUC ([2]; oral, 50 mg, AUCss, Range, Steady state, 50 mg BD, N=37) of the same compound?
Answer: 1280 to 47800 ng·h/mL

Question: And the Cmax ([2]; oral, 50 mg, Cmax ss, Gmean, Steady state, 50 mg BD, N=37)?
Answer: 1660 ng/mL

Question: And the Cmax ([2]; oral, 50 mg, Cmax ss, Range, Steady state, 50 mg BD, N=37)?
Answer: 657 to 6410 ng/mL

Question: What about the Cmax ([2]; oral, 50 mg, Cmax, Gmean, Single dose, N=27) of the same compound?
Answer: 1150 ng/mL

Question: And the Cmax ([2]; oral, 50 mg, Cmax, Range, Single dose, N=27)?
Answer: 234 to 2840 ng/mL

Question: What about the half-life ([2]; oral, 50 mg, t½, Mean, Single dose, N=27) of the same compound?
Answer: 2.48 h

Question: And the half-life ([2]; oral, 50 mg, t½, Range, Single dose, N=27)?
Answer: 0.9 to 8.04 h

Question: And the half-life ([2]; oral, 50 mg, t½, ss, Mean, Steady state, 50 mg BD, N=37)?
Answer: 3.01 h

Question: And the half-life ([2]; oral, 50 mg, t½, ss, Range, Steady state, 50 mg BD, N=37)?
Answer: 1.18 to 4.8 h

Question: And the AUC ([2]; oral, 70 mg, AUC, Gmean, Single dose, N=5)?
Answer: 8970 ng·h/mL

Question: And the AUC ([2]; oral, 70 mg, AUC, Range, Single dose, N=5)?
Answer: 6010 to 14200 ng·h/mL

Question: What about the AUC ([2]; oral, 70 mg, AUCss, Range, Steady state, 70 mg BD, N=2) of the same compound?
Answer: 7500 to 22500 ng·h/mL

Question: What about the Cmax ([2]; oral, 70 mg, Cmax ss, Range, Steady state, 70 mg BD, N=2) of the same compound?
Answer: 1500 to 3870 ng/mL

Question: And the Cmax ([2]; oral, 70 mg, Cmax, Gmean, Single dose, N=5)?
Answer: 2380 ng/mL

Question: And the Cmax ([2]; oral, 70 mg, Cmax, Range, Single dose, N=5)?
Answer: 1440 to 3690 ng/mL

Question: And the half-life ([2]; oral, 70 mg, t½, Mean, Single dose, N=5)?
Answer: 3.11 h

Question: And the half-life ([2]; oral, 70 mg, t½, Range, Single dose, N=5)?
Answer: 1.35 to 5.98 h

Question: And the half-life ([2]; oral, 70 mg, t½, ss, Range, Steady state, 70 mg BD, N=2)?
Answer: 3.63 to 4.23 h

Question: What about the AUC ([2]; oral, 100 mg, AUC, Gmean, Single dose, N=4) of the same compound?
Answer: 9670 ng·h/mL

Question: What about the AUC ([2]; oral, 100 mg, AUC, Range, Single dose, N=4) of the same compound?
Answer: 4770 to 16100 ng·h/mL

Question: What about the Cmax ([2]; oral, 100 mg, Cmax, Gmean, Single dose, N=4) of the same compound?
Answer: 2790 ng/mL

Question: And the Cmax ([2]; oral, 100 mg, Cmax, Range, Single dose, N=4)?
Answer: 1410 to 5050 ng/mL

Question: What about the half-life ([2]; oral, 100 mg, t½, Mean, Single dose, N=4) of the same compound?
Answer: 3.23 h

Question: What about the half-life ([2]; oral, 100 mg, t½, Range, Single dose, N=4) of the same compound?
Answer: 0.82 to 6.49 h

Question: What about the half-life ([2]; po, terminal elimination half-life, patients) of the same compound?
Answer: ~3 h

Question: What about the “paired biopsy samples with a reduction of p-4EBP1 levels” value [3] of the same compound?
Answer: 3/7

Question: What about the “patients with prolonged stable disease on treatment for more than one year” value [4] of the same compound?
Answer: two patients

— paper PMC4512239 (Clinical cancer research : an official journal of the …, 2015)
